# Measurements from ChEMBL document CHEMBL1671691 (Antimicrob Agents Chemother, 2010).
# Calls of active or inactive are those of the source. The rule behind the calls is not given here.
# Assays:
# Influenza A virus [1] = test: Antiviral activity against 0.001 MOI adamantane-resistant zanamivir-,oseltamivir-susceptible Influenza A virus (A/pdm/California/04/2009(H1N1)) harboring M2 V28I, S31N mutant infected in MDCK cells assessed as determination of viral titer in cell culture at 1.6 uM after 24 hrs by immunofluorescence assay; assay type: functional, organism-based; settings: A/California/04/2009(H1N1)
# Method in brief: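 Focus inhibition assay: confluent MDCK monolayers infected at MOI ∼0.001–0.1. Adsorption 1 h at 4°C, washed twice, then DMEM with 2 μg/ml TPCK-trypsin and drug for 24 h at 37°C. Cells fixed in methanol/acetic acid at −20°C, immunostained with anti-NP monoclonals and FITC secondary, and foci counted. Supernatants also titrated by focus assay. Quadruplicate on two occasions.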
# Influenza A virus [2] = test: Antiviral activity against Influenza A virus (A/Washington/29/2009(H1N1)) harboring neuraminidase H275Y mutant infected in MDCK cells from ATCC assessed as log reduction in viral titer at 1.6 uM after 24 hrs by immunofluorescent assay; assay type: functional
# Method in brief: (§1)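 Yield reduction in MDCK-ATCC or MDCK-Mill Hill cells infected at MOI ∼0.01. Adsorption 1 h at 4°C, washed, then DMEM with 2 μg/ml TPCK-trypsin and drug. At 24 h, supernatants were titrated by immunofluorescent focus assay on MDCK cells with anti-NP monoclonals and FITC secondary. Titres as log10 FFU per 100 μl; detection limit <10 FFU. Quadruplicate, mean ± SD.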
# Influenza A virus [3] = test: Antiviral activity against Influenza A virus (A/Illinois/10/2009(H1N1)) harboring neuraminidase H275Y mutant infected in MDCK cells from Mill Hill assessed as log reduction in viral titer at 1.6 uM after 24 hrs by immunofluorescent assay; assay type: functional; method in brief: as §1
# Influenza A virus [4] = test: Antiviral activity against Influenza A virus (A/Washington/29/2009(H1N1)) harboring neuraminidase H275Y mutant infected in MDCK cells from ATCC assessed as inhibition of viral replication after 3 days by microscopic analysis using crystal violet stain; assay type: functional
# Method in brief: (§2)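 Confluent MDCK-ATCC monolayers infected with virus diluted to give 15–45 plaques/well. Adsorption 1 h at 37°C without drug, then washed. Overlaid with 0.8% agarose in MEM containing drug plus TPCK-trypsin: 3 μg/ml for seasonal viruses, 2 μg/ml for 2009 A(H1N1). Incubated 3 days at 37°C, 5% CO2. Ethanol-fixed, crystal violet-stained, plaques counted. EC50 by curve fit; duplicates on three occasions, mean ± SD.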
# Influenza A virus [5] = test: Antiviral activity against Influenza A virus (A/Illinois/10/2009(H1N1)) harboring neuraminidase H275Y mutant infected in MDCK cells from Mill Hill assessed as inhibition of viral replication after 3 days by microscopic analysis using crystal violet stain; assay type: functional
# Influenza A virus [6] = test: Antiviral activity against adamantane-susceptible zanamivir-, oseltamivir-resistant Influenza A virus (A/Brazil/1633/2008(H1N1)) harboring neuraminidase Q136K mutant infected in MDCK cells assessed as inhibition of viral replication after 3 days by microscopic analysis using crystal violet stain; assay type: functional, organism-based
# Influenza A virus [7] = test: Antiviral activity against adamantane-resistant zanamivir-,oseltamivir-susceptible Influenza A virus (A/Florida/01/2009(H3N2)) harboring M2 S31N mutant infected in MDCK cells assessed as inhibition of viral replication after 3 days by microscopic analysis using crystal violet stain; assay type: functional, organism-based; method in brief: as §2
# Influenza B virus = test: Antiviral activity against oseltamivir-susceptible zanamivir-, adamantane-resistant Influenza B virus B/Memphis/20/1996 harboring neuraminidase R152K mutant infected in MDCK cells assessed as inhibition of viral replication after 3 days by microscopic analysis using crystal violet stain; assay type: functional, cell-based, B/Memphis/20/96
smiles,measurement,setting,value
NC(=O)c1nc(F)cnc1O [FAVIPIRAVIR],Activity,Influenza A virus [1],Active
same,log10FFU,Influenza A virus [2],4.2
same,log10FFU,Influenza A virus [3],4.5
same,log10FFU,Influenza A virus [4],0.78
same,log10FFU,Influenza A virus [5],5.03
same,EC50,Influenza A virus [6],830 nM
same,EC50,Influenza A virus [7],450 nM
same,EC50,Influenza B virus,570 nM
